# The source made the active and inactive calls. The rule behind the calls is not given here.
# Assays:
# [1] = molecular target: Mitogen-activated protein kinase 13 (Homo sapiens) (UniProt O15264); assay: Inhibition of recombinant full-length human SAPK4 at 1 uM using myelin basic protein as substrate measured after 40 mins in presence of [gamma33P]ATP by scintillation counting method relative to control
# [2] = molecular target: cGMP-dependent protein kinase 1 (Homo sapiens) (UniProt Q13976); assay: Inhibition of recombinant full-length human PKG1alpha at 1 uM using RRRLSFAEPG as substrate measured after 40 mins in presence of [gamma33P]ATP by scintillation counting method relative to control
# [3] = tested on: Protein kinase C eta type (Homo sapiens), P24723 [UNDEFINED MUTATION]; assay: Inhibition of recombinant human PKCeta V108L/G109R/L392Q mutant (2 to end residues) at 1 uM using ERMRPRKRQGSVRRRV as substrate measured after 40 mins in presence of [gamma33P]ATP by scintillation counting method relative to control
# [4] = molecular target: Protein-tyrosine kinase 2-beta (Homo sapiens) (UniProt Q14289); assay: Inhibition of recombinant full-length human Pyk2 at 1 uM using poly(Glu, Tyr) 4:1 as substrate measured after 40 mins in presence of [gamma33P]ATP by scintillation counting method relative to control
# [5] = molecular target: Serine/threonine-protein kinase BRSK1 (Homo sapiens) (UniProt Q8TDC3); assay: Inhibition of recombinant human BrSK1 (2 to end residues) at 1 uM using KKKVSRSGLYRSPSMPENLNRPR as substrate measured after 40 mins in presence of [gamma33P]ATP by scintillation counting method relative to control
# [6] = molecular target: Cyclin-dependent kinase 9 (Homo sapiens) (UniProt P50750); settings: A549, 0.25 uM
# Homo sapiens = species on record: Homo sapiens; assay: Inhibition of recombinant human MARK1 V16E/T20S double mutant (2 to end residues) at 1 uM using KKKVSRSGLYRSPSMPENLNRPR as substrate measured after 40 mins in presence of [gamma33P]ATP by scintillation counting method relative to control
# [7] = molecular target: Wee1-like protein kinase 2 (Homo sapiens) (UniProt P0C1S8); assay: Inhibition of recombinant full-length human Wee1B at 1 uM using LSNLYHQGKFLQTFCGSPLYRRR as substrate measured after 120 mins in presence of [gamma33P]ATP by scintillation counting method relative to control
# [8] = molecular target: Serine/threonine-protein kinase MAK (Homo sapiens) (UniProt P20794); assay: Inhibition of recombinant full-length human MAK at 1 uM using RRRFRPASPLRGPPK as substrate measured after 120 mins in presence of [gamma33P]ATP by scintillation counting method relative to control
# [9] = molecular target: Ephrin type-A receptor 3 (Homo sapiens) (UniProt P29320); assay: Inhibition of recombinant human EphA3 (568 to end residues) at 1 uM using poly(Glu, Tyr) 4:1 as substrate measured after 40 mins in presence of [gamma33P]ATP by scintillation counting method relative to control
# [10] = molecular target: Proto-oncogene tyrosine-protein kinase Src (Homo sapiens) (UniProt P12931); assay: Inhibition of human Src (1 to 530 residues) at 1 uM using GGEEEEYFELVKKKK as substrate measured after 40 mins in presence of [gamma33P]ATP by scintillation counting method relative to control
# How it was run: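 Percent inhibition of kinase activity at a single compound concentration, measured by the outsourced Eurofins KinaseProfiler panel. Values are the mean of two independent experiments.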
# [11] = molecular target: Cyclin-dependent kinase 9 (Homo sapiens) (UniProt P50750); settings: 0.25 to 1 uM
# [12] = molecular target: Cyclin-dependent kinase-like 3 (Homo sapiens) (UniProt Q8IVW4); assay: Inhibition of human full length recombinant human CDKL3 at 1 uM using RRRFRPASPLRGP as substrate measured after 120 mins in presence of [gamma33P]ATP by scintillation counting method relative to control
# NCI-H1299 [13] = assay: Inhibition of tumorsphere formation in human H1299 cells assessed as reduction in side population ratio by PI/Hoechst 33342 staining based flow cytometry; assay type: functional, cell-based
# [14] = Intrinsic clearance in Sprague-Dawley rat liver microsomes at 2 uM in presence of NADPH measured up to 1 hr by HPLC analysis; assay type: ADME, Microsome
# [15] = tested on: Receptor-type tyrosine-protein kinase FLT3 (Homo sapiens), P36888 [D835Y]; assay: Inhibition of recombinant human Flt3 (564 to end residues) D835Y mutant at 1 uM using EAIYAAPFAKKK as substrate measured after 40 mins in presence of [gamma33P]ATP by scintillation counting method relative to control
# A549 = assay: Induction of apoptosis in human A549 cells assessed as increase in Bim protein expression at 0.25 to 1 uM after 24 hrs by Western blot analysis; assay type: functional, cell-based
# How it was run: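 A549 or H1299 cells exposed to the indicated concentrations for 24 h. Protein extracts then immunoblotted for apoptosis-pathway proteins (Bcl2, Bim, cleaved caspase 3).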
# [16] = molecular target: Mitogen-activated protein kinase 14 (Homo sapiens) (UniProt Q16539); assay: Inhibition of recombinant full-length human SAPK2a at 1 uM using myelin basic protein as substrate measured after 40 mins in presence of [gamma33P]ATP by scintillation counting method relative to control
# [17] = molecular target: Dual specificity tyrosine-phosphorylation-regulated kinase 1A (Homo sapiens) (UniProt Q13627); assay: Inhibition of recombinant full-length human DYRK1A at 1 uM using RRRFRPASPLRGPPK as substrate measured after 40 mins in presence of [gamma33P]ATP by scintillation counting method relative to control
# [18] = molecular target: cAMP-dependent protein kinase catalytic subunit PRKX (Homo sapiens) (UniProt P51817); assay: Inhibition of recombinant full-length human PrKX at 1 uM using RRRLSFAEPG as substrate measured after 40 mins in presence of [gamma33P]ATP by scintillation counting method relative to control
# [19] = molecular target: Tyrosine-protein kinase Lck (Homo sapiens) (UniProt P06239); assay: Inhibition of recombinant full-length human LCK activated at 1 uM using KVEKIGEGTYGVVYK as substrate measured after 40 mins in presence of [gamma33P]ATP by scintillation counting method relative to control
# [20] = molecular target: Fibroblast growth factor receptor 4 (Homo sapiens) (UniProt P22455); assay: Inhibition of recombinant human FGFR4 (442 to 755 residues) at 1 uM using poly(Glu, Tyr) 4:1 as substrate measured after 40 mins in presence of [gamma33P]ATP by scintillation counting method relative to control
# [21] = molecular target: Serine/threonine-protein kinase DCLK3 (Homo sapiens) (UniProt Q9C098); assay: Inhibition of recombinant human DCAMKL3 (345 to end residues) at 1 uM using KKLNRTLSFAEPG as substrate measured after 40 mins in presence of [gamma33P]ATP by scintillation counting method relative to control
# NCI-H1299 [22] = assay: Induction of apoptosis in human H1299 cells assessed as late apoptotic cells at 0.25 uM after 48 hrs by AnnexinV-FITC/PI staining-based flow cytometric analysis (reference value: 1.77%); assay type: functional
# Cyclin-dependent kinase 9 (Homo sapiens), sequence (P50750 whole entry): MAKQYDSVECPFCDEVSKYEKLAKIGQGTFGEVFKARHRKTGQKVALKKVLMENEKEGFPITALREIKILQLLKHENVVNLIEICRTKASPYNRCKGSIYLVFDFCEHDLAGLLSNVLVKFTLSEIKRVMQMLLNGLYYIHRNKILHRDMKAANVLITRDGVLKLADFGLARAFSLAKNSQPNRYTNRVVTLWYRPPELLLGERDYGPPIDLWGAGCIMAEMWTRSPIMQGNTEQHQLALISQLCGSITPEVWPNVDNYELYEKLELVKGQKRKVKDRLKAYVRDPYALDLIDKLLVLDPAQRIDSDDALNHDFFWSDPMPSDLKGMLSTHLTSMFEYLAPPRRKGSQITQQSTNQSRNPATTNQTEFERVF
# Serine/threonine-protein kinase MAK (Homo sapiens), sequence (P20794 whole entry): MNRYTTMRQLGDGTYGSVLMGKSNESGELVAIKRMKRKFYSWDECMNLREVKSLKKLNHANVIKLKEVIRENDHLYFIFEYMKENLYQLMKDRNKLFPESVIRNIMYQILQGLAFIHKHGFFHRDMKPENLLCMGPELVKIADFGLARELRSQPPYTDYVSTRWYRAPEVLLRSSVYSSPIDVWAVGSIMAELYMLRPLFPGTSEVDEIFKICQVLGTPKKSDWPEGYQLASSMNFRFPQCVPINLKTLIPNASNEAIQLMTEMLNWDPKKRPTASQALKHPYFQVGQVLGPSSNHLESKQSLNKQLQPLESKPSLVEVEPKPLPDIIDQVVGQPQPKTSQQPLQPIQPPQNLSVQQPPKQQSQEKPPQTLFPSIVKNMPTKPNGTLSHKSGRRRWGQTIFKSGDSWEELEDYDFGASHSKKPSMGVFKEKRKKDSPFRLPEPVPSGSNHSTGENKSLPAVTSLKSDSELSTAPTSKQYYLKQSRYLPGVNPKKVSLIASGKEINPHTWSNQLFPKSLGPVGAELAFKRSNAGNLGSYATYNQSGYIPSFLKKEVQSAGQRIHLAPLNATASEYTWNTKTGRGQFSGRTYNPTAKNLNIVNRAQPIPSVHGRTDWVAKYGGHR
# Serine/threonine-protein kinase BRSK1 (Homo sapiens), sequence (Q8TDC3 whole entry): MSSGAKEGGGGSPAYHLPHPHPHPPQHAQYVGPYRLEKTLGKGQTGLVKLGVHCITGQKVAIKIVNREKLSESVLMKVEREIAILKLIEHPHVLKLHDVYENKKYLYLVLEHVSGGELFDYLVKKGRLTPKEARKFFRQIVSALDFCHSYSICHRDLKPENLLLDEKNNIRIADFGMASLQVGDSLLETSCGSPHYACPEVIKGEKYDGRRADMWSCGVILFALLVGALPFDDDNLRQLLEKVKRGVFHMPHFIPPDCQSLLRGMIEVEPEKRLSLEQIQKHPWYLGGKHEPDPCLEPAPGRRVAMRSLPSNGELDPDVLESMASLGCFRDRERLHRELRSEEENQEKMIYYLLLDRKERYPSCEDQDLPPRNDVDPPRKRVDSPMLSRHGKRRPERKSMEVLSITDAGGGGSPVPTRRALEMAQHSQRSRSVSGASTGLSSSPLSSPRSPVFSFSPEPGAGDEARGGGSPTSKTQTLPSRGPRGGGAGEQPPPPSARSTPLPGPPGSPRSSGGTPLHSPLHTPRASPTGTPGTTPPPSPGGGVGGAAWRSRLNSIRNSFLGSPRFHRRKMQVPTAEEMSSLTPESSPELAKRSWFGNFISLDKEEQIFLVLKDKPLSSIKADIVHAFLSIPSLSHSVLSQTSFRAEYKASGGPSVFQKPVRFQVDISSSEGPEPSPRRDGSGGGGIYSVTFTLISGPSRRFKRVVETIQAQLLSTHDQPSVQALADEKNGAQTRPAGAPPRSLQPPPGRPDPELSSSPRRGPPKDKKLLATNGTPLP
# Wee1-like protein kinase 2 (Homo sapiens), sequence (P0C1S8 whole entry, looked up): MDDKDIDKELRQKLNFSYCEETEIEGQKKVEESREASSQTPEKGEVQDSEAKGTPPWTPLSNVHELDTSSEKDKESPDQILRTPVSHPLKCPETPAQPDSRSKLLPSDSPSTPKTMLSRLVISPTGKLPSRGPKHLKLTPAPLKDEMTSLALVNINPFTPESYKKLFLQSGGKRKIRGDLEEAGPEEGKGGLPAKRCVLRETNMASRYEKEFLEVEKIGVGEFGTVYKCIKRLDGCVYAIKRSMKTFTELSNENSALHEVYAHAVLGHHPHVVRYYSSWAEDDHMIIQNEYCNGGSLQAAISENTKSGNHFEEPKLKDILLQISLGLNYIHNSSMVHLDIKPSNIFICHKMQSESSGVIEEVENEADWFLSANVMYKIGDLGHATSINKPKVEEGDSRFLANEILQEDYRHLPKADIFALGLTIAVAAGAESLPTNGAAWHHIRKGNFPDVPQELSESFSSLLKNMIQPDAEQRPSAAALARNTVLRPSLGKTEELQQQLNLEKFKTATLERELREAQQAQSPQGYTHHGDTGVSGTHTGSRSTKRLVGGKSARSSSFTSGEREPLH
# Tyrosine-protein kinase Lck (Homo sapiens), sequence (P06239 2-509 limits assumed): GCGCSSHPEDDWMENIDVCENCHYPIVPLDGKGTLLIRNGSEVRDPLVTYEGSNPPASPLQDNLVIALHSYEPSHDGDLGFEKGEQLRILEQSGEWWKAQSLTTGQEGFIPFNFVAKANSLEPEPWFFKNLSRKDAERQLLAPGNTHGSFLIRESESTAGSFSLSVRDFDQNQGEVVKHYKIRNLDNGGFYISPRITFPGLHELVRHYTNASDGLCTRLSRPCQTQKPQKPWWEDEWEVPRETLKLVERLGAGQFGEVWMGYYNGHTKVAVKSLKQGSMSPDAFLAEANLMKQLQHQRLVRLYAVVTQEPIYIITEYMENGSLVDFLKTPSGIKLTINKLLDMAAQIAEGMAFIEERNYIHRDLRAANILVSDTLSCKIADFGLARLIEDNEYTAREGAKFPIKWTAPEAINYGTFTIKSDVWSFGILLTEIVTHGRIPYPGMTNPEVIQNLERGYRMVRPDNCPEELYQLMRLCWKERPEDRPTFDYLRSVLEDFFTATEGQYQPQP
# cGMP-dependent protein kinase 1 (Homo sapiens), sequence (Q13976 whole entry): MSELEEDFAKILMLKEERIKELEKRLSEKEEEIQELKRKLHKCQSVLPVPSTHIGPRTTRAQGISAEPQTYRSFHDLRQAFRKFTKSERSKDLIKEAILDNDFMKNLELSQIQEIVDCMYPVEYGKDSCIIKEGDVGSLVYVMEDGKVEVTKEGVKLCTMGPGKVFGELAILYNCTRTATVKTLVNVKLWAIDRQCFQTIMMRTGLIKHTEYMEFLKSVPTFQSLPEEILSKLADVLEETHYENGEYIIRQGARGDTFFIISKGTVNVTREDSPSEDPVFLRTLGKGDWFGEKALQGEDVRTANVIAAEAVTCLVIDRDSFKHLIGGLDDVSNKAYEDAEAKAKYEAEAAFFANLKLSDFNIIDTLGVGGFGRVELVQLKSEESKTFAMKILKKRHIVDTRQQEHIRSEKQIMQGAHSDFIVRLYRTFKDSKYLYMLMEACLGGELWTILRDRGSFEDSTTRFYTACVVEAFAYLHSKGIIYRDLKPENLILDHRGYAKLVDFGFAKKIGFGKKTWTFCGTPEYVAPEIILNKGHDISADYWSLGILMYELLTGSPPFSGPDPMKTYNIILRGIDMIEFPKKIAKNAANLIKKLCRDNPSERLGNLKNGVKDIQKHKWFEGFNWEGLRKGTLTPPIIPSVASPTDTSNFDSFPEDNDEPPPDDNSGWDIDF
# Serine/threonine-protein kinase DCLK3 (Homo sapiens), sequence (Q9C098 whole entry): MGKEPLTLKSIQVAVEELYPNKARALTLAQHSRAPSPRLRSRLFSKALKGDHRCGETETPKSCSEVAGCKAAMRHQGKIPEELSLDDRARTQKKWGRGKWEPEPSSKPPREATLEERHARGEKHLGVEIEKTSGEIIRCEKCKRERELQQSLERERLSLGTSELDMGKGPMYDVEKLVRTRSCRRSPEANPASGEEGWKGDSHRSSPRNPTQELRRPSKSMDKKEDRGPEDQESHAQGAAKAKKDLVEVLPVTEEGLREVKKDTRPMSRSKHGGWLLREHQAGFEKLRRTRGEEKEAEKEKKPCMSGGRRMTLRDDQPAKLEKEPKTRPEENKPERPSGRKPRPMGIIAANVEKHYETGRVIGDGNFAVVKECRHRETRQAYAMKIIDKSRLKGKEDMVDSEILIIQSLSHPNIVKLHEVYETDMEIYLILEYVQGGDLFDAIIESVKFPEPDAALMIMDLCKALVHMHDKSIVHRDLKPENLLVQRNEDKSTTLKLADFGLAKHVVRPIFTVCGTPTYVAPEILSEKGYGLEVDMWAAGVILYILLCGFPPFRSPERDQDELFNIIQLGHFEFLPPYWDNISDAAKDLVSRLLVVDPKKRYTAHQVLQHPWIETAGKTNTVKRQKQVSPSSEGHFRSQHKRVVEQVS
# Protein kinase C eta type (Homo sapiens), P24723 [UNDEFINED MUTATION], sequence (P24723 whole entry, looked up, stated change not applied): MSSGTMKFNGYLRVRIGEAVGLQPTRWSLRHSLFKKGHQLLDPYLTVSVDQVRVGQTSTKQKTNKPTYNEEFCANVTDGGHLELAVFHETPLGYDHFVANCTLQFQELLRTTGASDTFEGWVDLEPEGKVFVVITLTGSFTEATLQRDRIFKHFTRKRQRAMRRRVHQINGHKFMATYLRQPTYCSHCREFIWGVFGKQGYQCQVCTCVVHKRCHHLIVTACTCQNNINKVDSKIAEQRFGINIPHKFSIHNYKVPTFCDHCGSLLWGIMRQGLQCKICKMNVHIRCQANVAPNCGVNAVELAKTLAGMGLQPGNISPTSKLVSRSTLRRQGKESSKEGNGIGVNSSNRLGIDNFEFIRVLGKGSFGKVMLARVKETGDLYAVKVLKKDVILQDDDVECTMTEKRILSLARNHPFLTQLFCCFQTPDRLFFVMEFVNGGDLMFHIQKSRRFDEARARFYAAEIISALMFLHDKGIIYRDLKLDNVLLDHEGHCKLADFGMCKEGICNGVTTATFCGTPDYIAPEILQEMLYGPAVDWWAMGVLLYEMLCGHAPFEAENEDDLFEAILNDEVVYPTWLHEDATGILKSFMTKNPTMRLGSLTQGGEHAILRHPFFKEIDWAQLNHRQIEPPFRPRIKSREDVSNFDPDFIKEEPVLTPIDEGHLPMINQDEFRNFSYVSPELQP
smiles,measurement,setting,value
CN(C)C(=O)c1cc2cnc(Nc3ccc(NC(=O)CCCCCCCN=C=S)cc3)nc2n1C1CCCC1,inhibition,[1],10%
same,inhibition,[2],-3%
same,inhibition,[3],-3%
same,inhibition,[4],46%
same,inhibition,[5],16%
same,inhibition,[6],Active
same,inhibition,Homo sapiens,59%
same,inhibition,[7],-1%
same,inhibition,[8],94%
same,inhibition,[9],5%
same,inhibition,[10],36%
same,inhibition,[11],Active
same,inhibition,[12],53%
same,inhibition,NCI-H1299 [13],Dose-dependent effect
same,CLH,[14],57 µL/min/mg
same,inhibition,[15],72%
same,Activity,A549,Active
same,inhibition,[16],20%
same,inhibition,[17],2%
same,inhibition,[18],-1%
same,inhibition,[19],26%
same,inhibition,[20],-2%
same,inhibition,[21],9%
same,Activity,NCI-H1299 [22],2.24%

# — ChEMBL document CHEMBL4376814, “Novel cyclin-dependent kinase 9 (CDK9) inhibitor with suppression of cancer stemness activity against non-small-cell lung cancer” (Eur J Med Chem, 2019)
